The subject of series [1] is proteasome. The note with it: ref Chauhan, et al 2005; cited from earlier work.
The target of series [2] is 20S proteasome chymotrypsin-like (CT-L, β5) activity (Homo sapiens, UniProt P28074). It is filed as in vivo, CB-17 SCID mice bearing human MM.1S tumors. The note with it: MM1.S, iv, read-out: CT-L proteasome activity inhibition in tumors, tumor, 24h after a single treatment, 0.15 mg/kg i.v.
Series [3] is described as follows: Tolerability in efficacy study. It is filed as in vivo, CB-17 SCID mice. To be noted: 0.15 mg/kg i.v. twice a week for three weeks.
The test system of series [4] is 20S proteasome CT-L, C-L, and T-L activities. Briefly: Ex vivo 20S proteasome activities. The note with it: for inhibition of all three proteasome activities in tumor: approximately. It is filed as in vivo, CB-17 SCID mice bearing human MM.1S tumors. The essentials: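 Male CB-17 SCID mice (4-6 wk) carrying s.c. flank MM.1S xenografts (5.0 × 10^6 cells) were dosed i.v. at ∼200-300 mm3 with 0.15 mg/kg once (D1) or three times (D1, D4, D8), or with vehicle (2% DMSO in 5% Solutol). Euthanasia at 10 min, 1, 4, 24h. Homogenates used 20 μg protein in HEPES/EDTA pH 8.0 buffer with 60 μM fluorogenic substrate (Bz-VGR-AMC for T-L) and 0.05% SDS for CT-L/C-L. Reported as % inhibition vs vehicle; mean ± SD, n = 3.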

For series [5], the system named is CHOP/GADD153, phospho-eIF2α, Bip, Hsp70 in xenografted MM.1S tumors. Briefly: Immunoblot of ER stress proteins in tumor lysates. It is filed as in vivo, CB-17 SCID mice. To be noted: tumors harvested 3h after last dose (Day 21). In general terms: In western blotting, separated proteins are transferred to a membrane and probed.
The subject of series [6] is proteasome. The note with it: rats, single dose 0.15 mg/kg; ref Chauhan, et al 2005; cited from earlier work.
Another series deals with MM.1S tumors. Briefly: Human plasmacytoma xenograft efficacy study. It is filed as in vivo, CB-17 SCID mice. The note with it: 0.15 mg/kg i.v. twice a week for three weeks. The method in brief: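 Male CB-17 SCID mice (4-6 wk) were given 5.0 × 106 MM.1S cells s.c. in the flank in serum-free RPMI. They then received 0.15 mg/kg i.v. or vehicle (2% DMSO/98% of 5% Solutol) twice weekly for three weeks (D1, D4, D8, D11, D15, D18); n=5 per group. Tumors were measured with calipers every third day, and volume was calculated as V = 0.5 a × b2. Mean ± SD; Student's t test, P < 0.05.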
(In general: Xenograft models place foreign cells or tissue in a host animal.)

The subject of series [7] is caspase-3 activation / PARP cleavage in xenografted MM.1S tumors. Put plainly: In situ detection of apoptosis and immunoblot. It is filed as in vivo, CB-17 SCID mice. The method in brief: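 Xenograft-bearing mice were treated i.v. with 0.15 mg/kg or vehicle twice weekly for three weeks. Tumors were harvested on Day 21, either 3h after the last dose (immunoblot) or at endpoint (IHC). For in situ staining, apoptotic cells were identified by cleaved caspase-3. Tumor lysates (three mice per group) were immunoblotted for PARP, cleaved caspase-3 and GAPDH, using HRP-conjugated secondary antibodies and ECL detection.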

A further series deals with CT-L proteasome activity. To be noted: MTD doses (0.7 mg/m^2), other clinical trials; cited from earlier work.
In series [8] the test system is Factor VIII-positive cells in xenografted MM.1S tumors. Briefly: IHC Factor VIII staining. The class given is in vivo, CB-17 SCID mice. The note with it: vs vehicle alone, tumors harvested Day 21. The method in brief:
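Xenograft-bearing mice received vehicle or 0.15 mg/kg i.v. twice weekly for three weeks. MM.1S tumors were harvested 3h after the last dose (Day 21), and paraffin-embedded sections were immunostained for Factor VIII as an angiogenesis marker. The images shown are representative of two mice per treatment.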

[9] abbreviates: tumors, single dose 0.15 mg/kg i.v.

Values joined by “and” are separate entries in the source; they are usually repeats but may differ in a detail not shown here. Equal entries are not always repeated. “Also recorded” adds a separate entry of the source.

In the case of `CC(C)C[C@H](NC(=O)[C@H](Cc1ccccc1)NC(=O)c1cnccn1)B(O)O` [bortezomib], in the series with proteasome [1], the “time for recovery of proteasome activity in blood” value is recorded as at least 48 h.
As for `C[C@@]12OC(=O)[C@]1([C@@H](O)[C@@H]1C=CCCC1)NC(=O)[C@@H]2CCCl` [NPI-0052, marizomib], the inhibition at 0.15 mg/kg in series [2] was found to be 60%. Besides, the “toxicity (body weight, overall appearance)” value in [3] was “not associated with any toxicity”. Moreover, the “time to onset of inhibition of all three proteasome activities” value in series [4] (PWB, liver, spleen, lung, kidney, single dose 0.15 mg/kg i.v.) was at most 10 min. Besides, the “time for proteasome activities to return to baseline” value in series [4] (all tissues examined except PWB and tumors, single dose) is listed as at most 24 h. Also, the “inhibition of proteasome activity in brain” value in [4] (brain tissue, any time point after single or three doses, 0.15 mg/kg i.v., 0.15 mg/kg) is given as “does not inhibit; also recorded: no significant inhibition”. Besides, the “time for recovery of all three proteasome activities” value in series [4] (liver, kidney, lung, spleen, after three doses) is listed as at most 24 h. In addition, the “inhibition of all three proteasome activities in most tissues” value in series [4] (most tissues, without significant toxicity) is given as “greater than 70%”. Moreover, the “duration of proteasome inhibition” value in series [4] (other organs (lung, liver, spleen, kidney)) is reported as under 24 h. In addition, the “inhibition of all three proteasome activities in tumor” value in [4] (24h post single dose) is recorded as 25-60%. Also, the “inhibition of all three proteasome activities in tumor” value in series [4] (24h post third dose) was 70-80%. Also, the “duration of proteasome inhibition” value in [4] (tumors and PWB) was over 24 h. The “inhibition of all three proteasome activities” value in series [4] (tumors, PWB and other tissues except brain, within 10 mins following the third dose, 0.15 mg/kg i.v.) is 65-90%. In addition, in series [4] (setting [9]), the “time of maximal inhibition of proteasome activities in tumors” value amounted to 24 h and the “time to onset of inhibition of proteasome activities in tumors” value is at most 1 h. Also, the “endoplasmic stress-response proteins in tumor lysates” value in [5] is “upregulation of CHOP/GADD153, phospho-eIF2α, Bip, and Hsp70”. In addition, in the series on proteasome [6], the “time for recovery of proteasome inhibition in PWB” value was at most 7 days. Moreover, in the series on MM.1S tumors, the “day on which anti-MM activity (delay in tumor growth) was first evident” value is 7 days and 5 to 7 days; the “tumor growth relative to vehicle-treated control” value is “significantly decreased tumor growth”. Besides, in series [7] (tumors harvested 3h after last treatment (Day 21)), the “PARP cleavage in tumor lysates” value was “robust cleavage”. In addition, in [7] (tumors harvested day 21, vs untreated control mice), the “caspase-3 positive cells in tumor sections” value was “increased numbers of caspase-3 positive cells”. In addition, in the series with CT-L proteasome activity, the “inhibition of CT-L proteasome activity at MTD doses” value was “Complete inhibition” and the “neuropathy or myelosuppression at MTD doses” value is “without evidence of neuropathy or myelosuppression”. In [8], the “Factor VIII-positive cells in tumor sections” value is given as “dramatically decreased”.

Values taken from article PMC4427841 (British journal of haematology, 2010).
